From ChEMBL document CHEMBL4130628, “Identification and Pharmacological Profile of an Indane Based Series of Ghrelin Receptor Full Agonists” (J Med Chem, 2018)
Active and inactive are the calls of the source. The rule behind the calls is not given here.

How the values were obtained:
[1] = biological target: T1, Growth hormone secretagogue receptor type 1 (Homo sapiens, UniProt Q92847); experiment: Agonist activity at human GHS receptor assessed as intracellular myo-IP1 secretion after 90 mins by HTRF analysis; format: functional, cell-based
T1 sequence (Q92847 whole entry): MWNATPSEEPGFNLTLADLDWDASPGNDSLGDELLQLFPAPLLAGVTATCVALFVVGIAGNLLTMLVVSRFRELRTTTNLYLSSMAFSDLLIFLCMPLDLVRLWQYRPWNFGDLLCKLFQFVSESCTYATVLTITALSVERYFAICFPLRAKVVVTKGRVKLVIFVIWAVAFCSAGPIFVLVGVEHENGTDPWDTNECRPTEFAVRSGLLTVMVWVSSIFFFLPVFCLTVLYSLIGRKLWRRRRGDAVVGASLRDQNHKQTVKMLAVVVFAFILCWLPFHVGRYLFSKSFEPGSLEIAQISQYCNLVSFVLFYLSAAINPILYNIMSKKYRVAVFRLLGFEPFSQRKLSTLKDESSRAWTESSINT

[2] = biological target: T1, Growth hormone secretagogue receptor type 1; experiment: Displacement of human [125I]-ghrelin from GHS-R1a (unknown origin) expressed in HEK293 cell membranes after 1 hr by radioligand binding assay
[3] = biological target: Voltage-gated inwardly rectifying potassium channel KCNH2 (Homo sapiens, UniProt Q12809); experiment: Inhibition of human ERG expressed in CHO cells; format: cell-based
Sequence of Voltage-gated inwardly rectifying potassium channel KCNH2 (Q12809 whole entry): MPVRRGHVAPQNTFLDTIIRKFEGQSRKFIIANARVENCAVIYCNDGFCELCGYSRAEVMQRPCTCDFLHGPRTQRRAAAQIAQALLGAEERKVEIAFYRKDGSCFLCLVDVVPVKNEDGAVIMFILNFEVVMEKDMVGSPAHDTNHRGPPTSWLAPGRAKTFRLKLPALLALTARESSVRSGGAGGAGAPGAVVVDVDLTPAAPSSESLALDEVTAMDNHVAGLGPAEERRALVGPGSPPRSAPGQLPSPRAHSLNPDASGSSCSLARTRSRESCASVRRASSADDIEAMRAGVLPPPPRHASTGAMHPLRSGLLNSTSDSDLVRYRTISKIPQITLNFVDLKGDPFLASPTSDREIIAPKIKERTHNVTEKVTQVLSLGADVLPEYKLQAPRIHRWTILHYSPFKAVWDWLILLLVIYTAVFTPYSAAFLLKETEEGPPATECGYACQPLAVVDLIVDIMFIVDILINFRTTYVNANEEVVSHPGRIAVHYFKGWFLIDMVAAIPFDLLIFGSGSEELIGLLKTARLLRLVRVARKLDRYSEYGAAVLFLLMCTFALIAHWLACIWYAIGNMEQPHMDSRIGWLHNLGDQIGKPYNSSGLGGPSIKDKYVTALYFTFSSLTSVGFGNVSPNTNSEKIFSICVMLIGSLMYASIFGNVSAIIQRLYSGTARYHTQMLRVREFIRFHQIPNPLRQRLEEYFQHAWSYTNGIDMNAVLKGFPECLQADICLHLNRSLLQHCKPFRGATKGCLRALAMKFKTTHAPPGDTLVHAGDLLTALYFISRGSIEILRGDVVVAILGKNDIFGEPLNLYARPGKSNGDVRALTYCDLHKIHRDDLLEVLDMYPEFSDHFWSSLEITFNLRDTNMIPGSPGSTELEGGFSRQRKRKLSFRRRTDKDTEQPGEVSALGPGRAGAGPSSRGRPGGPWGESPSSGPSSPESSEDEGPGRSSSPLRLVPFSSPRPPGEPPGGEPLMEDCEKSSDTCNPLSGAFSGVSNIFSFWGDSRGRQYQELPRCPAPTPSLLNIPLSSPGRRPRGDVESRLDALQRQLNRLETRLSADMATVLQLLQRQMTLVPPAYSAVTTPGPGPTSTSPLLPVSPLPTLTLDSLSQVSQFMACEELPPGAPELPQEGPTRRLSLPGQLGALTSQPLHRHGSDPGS
How it was run: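 hERG currents recorded from CHO cells expressing hERG.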

[4] = 1-octanol/aqueous buffer distribution coefficient, log D of compound at pH 7.4; format: physicochemical
[5] = Intrinsic clearance in human liver microsomes; format: ADME, microsome; conditions: read-out: CLH
hERG (KCNH2) = hERG (KCNH2) (Homo sapiens, UniProt Q12809); experiment: Inhibition of human ERG expressed in CHO cells at 11 uM relative to control; format: cell-based; conditions: CHO cells that express hERG
Sequence of hERG (KCNH2) (Q12809 whole entry): as above

[6] = Half life in Beagle dog at 2 mg/kg, po after 24 hrs by LC-MS/MS analysis; format: ADME, organism-based, Canis lupus familiaris; conditions: in vivo
How it was run: (§1)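 Male/female beagles (2–5 y, 12–15 kg) were fasted overnight. IV: about 1 mg/Kg as a 15-min infusion to two animals, in 5% DMSO/95% SBE-β-CD (30% w/v) adjusted to pH 7.5. PO: about 2 mg/Kg by gavage, in the same vehicle or 0.5% HPMC/0.1% Tween 80 suspension. Jugular blood was drawn 0.03–24 h (IV) or 0.17–24 h (PO). K2-EDTA plasma analysed by LC-MS/MS.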

[7] = Apparent permeability across basolateral to apical side in human Caco2 cells at pH 7.4; format: ADME, cell-based; conditions: Caco-2, pH 7.4
[8] = Apparent intrinsic permeability across apical to basolateral side in human Caco2 cells at pH 6.5; format: ADME, cell-based; conditions: Caco-2, pH 6.5
[9] = Ratio of unbound drug level in brain to plasma in Beagle dog at 1 mg/kg, iv or 2 mg/kg, po after 24 hrs by LC-MS/MS analysis; format: ADME, organism-based, Canis lupus familiaris; conditions: read-out: K(p,uu,brain)
[10] = Efflux ratio of apparent permeability across basolateral to apical over apical to basolateral side in human Caco2 cells; format: ADME, cell-based; conditions: Caco-2
How it was run: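 Caco-2 monolayers; Papp measured in both directions at pH 7.4 (units 1E-6 cm/s). Efflux ratio taken as Papp basolateral-to-apical divided by Papp apical-to-basolateral.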

[11] = Oral bioavailability in Beagle dog at 2 mg/kg after 24 hrs by LC-MS/MS analysis; format: ADME, organism-based, Canis lupus familiaris; conditions: in vivo; how it was run: as §1
Canis familiaris = experiment: Increase in plasma IGF1 level in Beagle dog at 4 mg/kg, po measured after 4 to 7 hrs post dose by ELIS; format: functional, organism-based; conditions: Canis lupus familiaris
How it was run: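 Dog blood taken before dosing and at 15, 30, 45 min and 1, 2, 4, 7, 12, 24 h post dose into K2EDTA tubes. Centrifuged at 4°C; plasma frozen below -80°C until IGF-1 analysis.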

[12] = Volume of distribution in Beagle dog at 1 mg/kg, iv or 2 mg/kg, po after 24 hrs by LC-MS/MS analysis; format: ADME, organism-based, Canis lupus familiaris; conditions: in vivo; how it was run: as §1
[13] = Clearance in Beagle dog at 1 mg/kg, iv or 2 mg/kg, po after 24 hrs by LC-MS/MS analysis; format: ADME, organism-based, Canis lupus familiaris; conditions: in vivo; how it was run: as §1
[14] = Apparent permeability across apical to basolateral side in human Caco2 cells at pH 7.4; format: ADME, cell-based; conditions: Caco-2, pH 7.4
[15] = 1-octanol/aqueous buffer, read-out: logD

Structure (SMILES) | EC50 ([1]; read-out: EC50) | IC50 ([2]; read-out: IC50) | logD [4, 15] | further results
Cc1ccc2[nH]c(C(=O)N[C@@H]3Cc4ccccc4[C@@H]3NC(=O)CCN(C)C)cc2c1 | 1500 nM | 1260 nM |  | IC50 [3]: 6310 nM
CN(C)CCC(=O)N[C@H]1c2ccccc2C[C@@H]1NC(=O)c1cc2cc(F)c(F)cc2[nH]1 | 35 nM | 98 nM |  | IC50 [3]: 3980 nM
CC(=O)N1CCO[C@H](C(=O)N[C@H]2c3ccccc3C[C@@H]2NC(=O)c2ccc3c(ccn3C)c2)C1 | > 7700 nM |  | 2.2 | EC50 ([1]; read-out: pEC50 (converted)): > 10000 nM
CN1CCC[C@@H](C(=O)N[C@H]2c3ccccc3C[C@@H]2NC(=O)c2ccc3c(ccn3C)c2)C1 | 170 nM | 528 nM | 1.9 | 
CN1N=C2CCN(C(=O)[C@@H](COCc3ccccc3)NC(=O)C(C)(C)N)C[C@@]2(Cc2ccccc2)C1=O [CAPROMORELIN] | 0.9 nM | 22 nM |  | 
O=C(N[C@H]1Cc2ccccc2[C@@H]1NC(=O)[C@H]1CCNC1)c1cc2cc(F)ccc2[nH]1 | 47 nM | 189 nM |  | IC50 [3]: > 10000 nM
Cc1ccc2[nH]c(C(=O)N[C@@H]3Cc4ccccc4[C@H]3NC(=O)CCN(C)C)cc2c1 | 226 nM | 930 nM |  | IC50 [3]: 2510 nM
CN1CC[C@H](C(=O)N[C@H]2c3ccccc3C[C@@H]2NC(=O)c2ccc3c(ccn3C)c2)C1 | 250 nM | 343 nM | 1.4 | 
N#Cc1ccc2[nH]c(C(=O)N[C@H]3Cc4ccccc4[C@@H]3NC(=O)c3cnccc3N)cc2c1 | 44 nM | 187 nM | 2.1 | 
Cn1c(C(=O)N[C@H]2Cc3ccccc3[C@@H]2NC(=O)c2cnccc2N)cc2ccccc21 | 15 nM | 246 nM | 4.1 | 
Nc1ccncc1C(=O)N[C@H]1c2ccccc2C[C@@H]1NC(=O)c1cc2c(F)cc(F)cc2[nH]1 | 3 nM | 14 nM | 3.1 | 
CN1CCC[C@@H]1CC(=O)N[C@H]1c2ccccc2C[C@@H]1NC(=O)c1ccc2c(ccn2C)c1 | > 740 nM | 184 nM | 1.8 | EC50 ([1]; read-out: pEC50 (converted)): > 794 nM
CN1CCCCC(C(=O)N[C@H]2c3ccccc3C[C@@H]2NC(=O)c2ccc3c(ccn3C)c2)C1 (stereo in doubt; 28) | 76 nM | 189 nM |  | logD ([4]; octanol/water): 1.6
Nc1ccncc1C(=O)N[C@H]1c2ccccc2C[C@@H]1NC(=O)c1cc2ccccc2[nH]1 | 25 nM | 49 nM | 2.4 | 
Cc1ccc2[nH]c(C(=O)N[C@H]3Cc4ccccc4[C@H]3NC(=O)CCN(C)C)cc2c1 | 100 nM | 69 nM |  | IC50 [3]: 25100 nM
Cc1ccc2[nH]c(C(=O)N[C@H]3Cc4ccccc4[C@@H]3NC(=O)CCN(C)C)cc2c1 | 21 nM | 16 nM |  | IC50 [3]: 7940 nM
Cc1ccc2[nH]c(C(=O)N[C@H]3Cc4ccccc4[C@@H]3C(=O)N[C@H]3CCCN(C)C3)cc2c1 | 0.1 nM |  | 3 | microsomal CLint [5]: 132 µL/min/mg; inhibition at 11 µM (hERG (KCNH2)): 30%
Cn1ccc2c(F)c(C(=O)N[C@H]3Cc4ccccc4[C@@H]3NC(=O)c3cnccc3N)ccc21 | 3 nM | 13 nM | 2.9 | EC50 ([1]; read-out: pEC50 (converted)): 10 nM

Structure (SMILES) | EC50 ([1]; read-out: EC50) | IC50 ([2]; read-out: IC50) | logD [4, 15] | further results
COCCNCCC(=O)N[C@H]1c2ccccc2C[C@@H]1NC(=O)c1cc2ccccc2n1C | 160 nM | 430 nM |  | IC50 [3]: 1580 nM
CN(C)CCNC(=O)[C@@H]1c2ccccc2C[C@H]1NC(=O)c1cc2ccccc2[nH]1 | 630 nM | 560 nM | 2.3 | IC50 [3]: 12600 nM; microsomal CLint [5]: 3 µL/min/mg
CN1CCC[C@H](C(=O)N[C@H]2c3ccccc3C[C@@H]2NC(=O)c2ccc3c(ccn3C)c2)C1 | 28 nM | 556 nM | 2.1 | 
Cc1ccc2[nH]c(C(=O)N[C@H]3Cc4ccccc4[C@@H]3NC(=O)[C@H]3COCCN(C)C3)cc2c1 | 21 nM |  | 3.7 | 
Cc1ccc2[nH]c(C(=O)N[C@H]3Cc4ccccc4[C@@H]3C(=O)N(C)CCN(C)C)cc2c1 | 5 nM | 14 nM | 2.5 | microsomal CLint [5]: 26 µL/min/mg; inhibition at 11 µM (hERG (KCNH2)): 50%
CN1CCCO[C@@H](C(=O)N[C@H]2c3ccccc3C[C@@H]2NC(=O)c2ccc3c(ccn3C)c2)C1 | 262 nM | > 1000 nM | 2.3 | pIC50 ([2]; hek293): < 6
CN1CCC[C@H]1CC(=O)N[C@H]1c2ccccc2C[C@@H]1NC(=O)c1ccc2c(ccn2C)c1 | 19 nM | 29 nM | 1.7 | 
Nc1ccncc1C(=O)N[C@H]1c2ccccc2C[C@@H]1NC(=O)c1nc2cc(F)c(F)cc2[nH]1 | 23 nM | 89 nM | 2.4 | 
Cn1ccc2cc(C(=O)N[C@H]3Cc4ccccc4[C@@H]3NC(=O)c3cnccc3N)cc(F)c21 | 7 nM |  | 4 | 
CN1CCO[C@@H](C(=O)N[C@H]2c3ccccc3C[C@@H]2NC(=O)c2ccc3c(ccn3C)c2)C1 | 274 nM | > 2900 nM | 2.4 | IC50 ([2]; read-out: pIC50 (converted)): > 3160 nM
Cc1ccc2[nH]c(C(=O)N[C@H]3Cc4ccccc4[C@H]3C(=O)NCCN(C)C)cc2c1 |  |  | 2.3 | inhibition at 11 µM (hERG (KCNH2)): 42%
CN1CCCCC(C(=O)N[C@H]2c3ccccc3C[C@@H]2NC(=O)c2ccc3c(ccn3C)c2)C1 (stereo in doubt; 27) | 36 nM | 107 nM | 2.1 | 
Cn1ccc2cc(C(=O)N[C@H]3Cc4ccccc4[C@@H]3NC(=O)c3cnccc3N)c(F)cc21 | 135 nM |  | 3.1 | 
CN1CC[C@@H](C(=O)N[C@H]2c3ccccc3C[C@@H]2NC(=O)c2ccc3c(ccn3C)c2)C1 | 129 nM | 288 nM | 1.4 | 
Cc1ccc2[nH]c(C(=O)N[C@H]3Cc4ccccc4[C@@H]3NC(=O)[C@@H]3CNCCOC3)cc2c1 | 137 nM |  | 2.6 | 
Cc1ccc2[nH]c(C(=O)N[C@H]3Cc4ccccc4[C@@H]3NC(=O)[C@@H]3CN(C)CCO3)cc2c1 | 1.4 nM | 14 nM | 3.7 | half-life [6]: 1.2 h; Papp B→A [7]: 7.5 ×10⁻⁶ cm/s; Papp A→B [8]: 44.4 ×10⁻⁶ cm/s; Kp uu at 24 h [9]: 0.292; efflux ratio [10]: 0.5; bioavailability [11]: 39%; Activity (Canis familiaris): Active; Vd [12]: 2.1 L/kg; clearance [13]: 28 mL/min/kg; Papp A→B [14]: 15.3 ×10⁻⁶ cm/s
Cc1ccc2[nH]c(C(=O)N[C@H]3Cc4ccccc4[C@@H]3NC(=O)c3cnccc3N)cc2c1 | 14 nM | 35 nM | 3 | 
CN1CCCO[C@H](C(=O)N[C@H]2c3ccccc3C[C@@H]2NC(=O)c2ccc3c(ccn3C)c2)C1 | 10 nM | 71 nM | 2.3 | 
